# Where “and” joins values, the source holds several entries; their conditions need not be identical. Identical values can stand only once.
# Legend:
# Tubulin (Bos taurus) [1] = target: T1, Tubulin (Bos taurus) (UniProt Q6B856+Q862L2+Q862F3); assay: Displacement of [3H]colchicine from bovine brain tubulin at 5 uM after 10 mins by scintillation counting analysis
# In short: (§1)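 1.0 μM tubulin with 5.0 μM [3H]colchicine and inhibitor at 1.0 or 5.0 μM. Buffer: 5% DMSO, 1.0 M monosodium glutamate pH 6.6, 0.5 mg/mL BSA, 0.1 M glucose-1-phosphate, 1.0 mM MgCl2, 1.0 mM GTP. Incubated 10 min at 37 °C, stopped with ice-cold water, collected on DEAE-cellulose filters and scintillation counted. Corrected for filter binding without tubulin; % inhibition against no-inhibitor controls.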
# [2] = Cytotoxicity against human DU145 cells assessed as growth inhibition after 48 hrs by SRB assay; assay type: functional, DU-145
# In short: (§2)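 Cells kept at 37 °C, 5% CO2, up to passage 15. Plated at 7500 cells/well in DMEM with 5% FBS and 1% gentamycin, grown 24 h, then given 10-fold serial dilutions for 48 h. Fixed with 10% TCA (final), SRB-stained, read at 540 nm, normalized at 630 nm. GI50 is the concentration halving net protein staining versus controls, taken from optical density data.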
# NCI-H460 [3] = assay: Cytotoxicity against human NCI-H460 cells assessed as growth inhibition after 48 hrs by SRB assay; assay type: functional; in short: as §2
# [4] = Cytotoxicity against human SKOV3 cells assessed as growth inhibition after 48 hrs by SRB assay; assay type: functional, SK-OV-3; in short: as §2
# Tubulin = Tubulin (Bos taurus, UniProt Q6B856+Q862L2+Q862F3); assay: Inhibition of bovine brain tubulin polymerization preincubated for 15 mins by spectrophotometric analysis
# In short: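 Purified bovine brain tubulin, 1.0 mg/mL (10 μM), in 0.8 M monosodium glutamate pH 6.6 with 4% DMSO and varied compound. Temperature jumped from 0 to 30 °C; turbidity at 350 nm followed for 20 min.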
# [5] = Retention time of the compound by HPLC analysis; assay type: physicochemical
# In short: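 Reversed-phase C18 HPLC (4.6 × 150 mm, 5 μm) at 25 °C with diode-array detection at 190–400 nm. Acetonitrile against water or 0.1% TFA/water. Gradient 10% to 100% acetonitrile over 40 min, or in method C 10% acetonitrile for 5 min then to 100% over 5–25 min, at 1.0 mL/min.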
# [6] = Cytotoxicity against human SKOV3 cells assessed as growth inhibition using compound dissolved in water after 48 hrs by SRB assay; assay type: functional; details: SK-OV-3, 48 h; in short: as §2
# [7] = Cytotoxicity against human DU145 cells assessed as growth inhibition using compound dissolved in DMSO after 48 hrs by SRB assay; assay type: functional; details: DU-145, 48 h; in short: as §2
# NCI-H460 [8] = assay: Cytotoxicity against human NCI-H460 cells assessed as growth inhibition using compound dissolved in water after 48 hrs by SRB assay; assay type: functional; details: NCI-H460, 48 h; in short: as §2
# NCI-H460 [9] = assay: Cytotoxicity against human NCI-H460 cells assessed as growth inhibition using compound dissolved in DMSO after 48 hrs by SRB assay; assay type: functional; details: NCI-H460, 48 h; in short: as §2
# [10] = Cytotoxicity against human DU145 cells assessed as growth inhibition using compound dissolved in water after 48 hrs by SRB assay; assay type: functional; details: DU-145, 48 h; in short: as §2
# Leucine aminopeptidase [11] = target: T2, Leucine aminopeptidase (Sus scrofa, UniProt Q29571); assay: Prodrug conversion assessed as porcine leucine aminopeptidase-mediated compound cleavage by HPLC analysis; assay type: ADME; details: pig
# T2 sequence (Q29571 whole entry): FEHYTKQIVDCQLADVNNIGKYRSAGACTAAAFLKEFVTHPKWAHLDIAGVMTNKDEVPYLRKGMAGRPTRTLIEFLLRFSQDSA
# In short: (§3)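 Porcine kidney microsomal LAP; units defined with 24 mM L-leucine p-nitroanilide in 50 mM sodium phosphate pH 7.2 at 37 °C. Enzyme preincubated in the same buffer at 37 °C, then substrate added. Aliquots were quenched with acetonitrile on ice, centrifuged and run on C18 HPLC (acetonitrile/water, 0.05% TFA, 1.0 mL/min, 22 °C, diode-array UV). Cleavage % from the parent/prodrug peak-area ratio; amounts from calibration curves.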
# Leucine aminopeptidase [12] = target: T2, Leucine aminopeptidase; assay: Prodrug conversion assessed as porcine leucine aminopeptidase-mediated compound cleavage at 25 hrs using 0.12 units of enzyme by HPLC analysis; assay type: ADME; details: pig; in short: as §3
# [13] = Cytotoxicity against human SKOV3 cells assessed as growth inhibition using compound dissolved in DMSO after 48 hrs by SRB assay; assay type: functional; details: SK-OV-3, 48 h; in short: as §2
# Leucine aminopeptidase [14] = target: T2, Leucine aminopeptidase; assay: Activity at porcine leucine aminopeptidase by HPLC analysis; assay type: ADME; details: pig; in short: as §3
# MDA-MB-231 [15] = assay: Induction of tumor-specific vascular damage in luciferase expressing human MDA-MB-231 cells xenografted in SCID mouse assessed as reduction in light emission at 15 mg/kg at 4 hrs post dose by bioluminescence imaging assay (reference value: 22%); assay type: functional; details: MDA-MB-231, 4 h
# MDA-MB-231 [16] = assay: Induction of tumor-specific vascular damage in luciferase expressing human MDA-MB-231 cells xenografted in SCID mouse assessed as reduction in light emission at 10 mg/kg at 4 hrs post dose by bioluminescence imaging assay (reference value: 22%); assay type: functional; details: MDA-MB-231, 4 h
# MDA-MB-231 [17] = assay: Induction of tumor-specific vascular damage in luciferase expressing human MDA-MB-231 cells xenografted in SCID mouse assessed as reduction in light emission at 15 mg/kg at 24 hrs post dose by bioluminescence imaging assay (reference value: 24%); assay type: functional; details: MDA-MB-231, 24 h
# MDA-MB-231 [18] = assay: Induction of tumor-specific vascular damage in luciferase expressing human MDA-MB-231 cells xenografted in SCID mouse assessed as reduction in light emission at 10 mg/kg at 24 hrs post dose by bioluminescence imaging assay (reference value: 24%); assay type: functional; details: MDA-MB-231, 24 h
# Tubulin (Bos taurus) [19] = target: T1, Tubulin (Bos taurus); assay: Displacement of [3H]colchicine from bovine brain tubulin at 1 uM after 10 mins by scintillation counting analysis; in short: as §1
SMILES,"GI50 ([2]; Homo sapiens, DU-145, 48 h)","GI50 (NCI-H460 [3]; Homo sapiens, NCI-H460, 48 h)",GI50 [4],Drug metabolism (Leucine aminopeptidase [11]),GI50 [2],GI50 (NCI-H460 [3]),also measured
COc1ccc2c(c1N)CCCC=C2c1cc(OC)c(OC)c(OC)c1,2.26 nM,1.85 nM,,,,,"inhibition (Tubulin (Bos taurus) [1]): 82%; GI50 ([4]; Homo sapiens, SK-OV-3, 48 h): 0.137 nM; IC50 (Tubulin): 1300 nM"
COc1ccc2c(c1NC(=O)[C@@H](N)CO)CCC=C2c1cc(OC)c(OC)c(OC)c1,40600 nM,31100 nM,,,,,"GI50 ([4]; Homo sapiens, SK-OV-3, 48 h): 13700 nM"
COc1ccc(/C=C\c2cc(OC)c(OC)c(OC)c2)c(N)c1 [listing 1 of 2 here],33.1 nM,40.1 nM,26.6 nM,,,,IC50 (Tubulin): 1100 nM; Retention_time [5]: 31.29 min
COc1ccc(/C=C\c2cc(OC)c(OC)c(OC)c2)c(NC(=O)CN)c1NC(=O)CN.Cl.Cl,,,,< 50%,,,GI50 [6]: > 56400 nM; GI50 [7]: > 64700 nM; GI50 (NCI-H460 [8]): > 96600 nM; GI50 (NCI-H460 [9]): > 68500 nM; GI50 [10]: > 90400 nM; Drug metabolism (Leucine aminopeptidase [12]): > 95%; GI50 [13]: 39300 nM
COc1ccc(/C=C\c2cc(OC)c(OC)c(OC)c2)c(NC(=O)CN)c1.Cl,,,48.5 nM,100%,44.7 nM,29.2 nM,Activity (Leucine aminopeptidase [14]): 180 µM/min
COc1ccc(/C=C\c2cc(OC)c(OC)c(OC)c2)c(NC(=O)[C@@H](N)CO)c1,34.7 nM,33.3 nM,,,,,"GI50 ([4]; Homo sapiens, SK-OV-3, 48 h): 39.5 nM"
COc1ccc2c(c1NC(=O)CN)CCC=C2c1cc(OC)c(OC)c(OC)c1.Cl,,,48.5 nM,100%,58.5 nM,42 nM,Activity (Leucine aminopeptidase [14]): 15.5 µM/min; inhibition in vivo at 15 mg/kg (MDA-MB-231 [15]): 97%; inhibition in vivo at 10 mg/kg (MDA-MB-231 [16]): 70%; inhibition in vivo at 15 mg/kg (MDA-MB-231 [17]): 90%; inhibition in vivo at 10 mg/kg (MDA-MB-231 [18]): 55%
COc1ccc2c(c1NC(=O)CN)CCC=C2c1cc(OC)c(OC)c(OC)c1,50.1 nM,36.5 nM,13.8 nM,,,,
COc1ccc(/C=C\c2cc(OC)c(OC)c(OC)c2)c(N)c1 [listing 2 of 2 here],,,,,,,inhibition (Tubulin (Bos taurus) [19]): 55%; inhibition (Tubulin (Bos taurus) [1]): 88% and 75%
COc1ccc(/C=C\c2cc(OC)c(OC)c(OC)c2)cc1NC(=O)[C@@H](N)CO.Cl,,,3.96 nM,95%,3.34 nM,3.87 nM,IC50 (Tubulin): 13000 nM
COc1ccc(/C=C/c2cc(OC)c(OC)c(OC)c2)c(NC(=O)CN)c1.Cl,,,,100%,,,GI50 [6]: 426 nM; GI50 [7]: 630 nM; GI50 (NCI-H460 [8]): 380 nM; GI50 (NCI-H460 [9]): 418 nM; GI50 [10]: 674 nM; GI50 [13]: 427 nM
COc1ccc(/C=C\c2cc(OC)c(OC)c(OC)c2)c(N)c1.Cl,,,7.35 nM,,28.5 nM,26.3 nM,IC50 (Tubulin): 2500 nM
COc1ccc(/C=C\c2cc(OC)c(OC)c(OC)c2)c(NC(=O)CN)c1,43.6 nM,53.2 nM,,,,,"GI50 ([4]; Homo sapiens, SK-OV-3, 48 h): 32.3 nM"
COc1ccc(/C=C\c2cc(OC)c(OC)c(OC)c2)c(NC(=O)[C@@H](N)CO)c1NC(=O)[C@@H](N)CO.Cl.Cl,,,> 86600 nM,metabolite_notdetected,> 86600 nM,> 86600 nM,

# Source: ChEMBL document CHEMBL3763088, “Design, synthesis, and biological evaluation of water-soluble amino acid prodrug conjugates derived from combretastatin, dihydronaphthalene, and benzosuberene-based parent vascular disrupting agents” (Bioorg Med Chem, 2016)
